Test [1] can be described thus: Binding affinity for nAChR with [3H]nicotine in rat brain. It is filed as tissue-based. The essentials: (§1)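 Competition with 5 nM [3H](-)-nicotine against varied inhibitor concentrations, using 400 µg protein from rat brain membranes or 100 µg protein from recombinant rat α4β2 membranes. Incubation 30 min at 22 °C in Tris-HCl pH 7.4 buffer with NaCl, KCl, CaCl2, MgSO4, EDTA. Stopped by filtration through polyethylenimine-soaked GF/B filters. Nonspecific binding with 5 µM (-)-nicotine.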

Test [2] addresses Nicotinic acetylcholine receptor. Put plainly: Binding affinity for nAChR with [3H]imidacloprid in Myzus persicae. It is filed as protein-complex assay.
Test [3] has the same target. Put plainly: Binding affinity for nAChR with [3H]imidacloprid in Drosophila. Type of test: protein-complex assay, Drosophila melanogaster.
The target of test [4] is Neuronal acetylcholine receptor subunit alpha-4 (Rattus norvegicus, UniProt P09483+P12390). Put plainly: Binding affinity for nAChR with [3H]-nicotine in rat alpha4 beta2 membranes. It is filed as cell membranes. The essentials: as §1
Sequence of Neuronal acetylcholine receptor subunit alpha-4 (P09483 whole entry, one chain of several): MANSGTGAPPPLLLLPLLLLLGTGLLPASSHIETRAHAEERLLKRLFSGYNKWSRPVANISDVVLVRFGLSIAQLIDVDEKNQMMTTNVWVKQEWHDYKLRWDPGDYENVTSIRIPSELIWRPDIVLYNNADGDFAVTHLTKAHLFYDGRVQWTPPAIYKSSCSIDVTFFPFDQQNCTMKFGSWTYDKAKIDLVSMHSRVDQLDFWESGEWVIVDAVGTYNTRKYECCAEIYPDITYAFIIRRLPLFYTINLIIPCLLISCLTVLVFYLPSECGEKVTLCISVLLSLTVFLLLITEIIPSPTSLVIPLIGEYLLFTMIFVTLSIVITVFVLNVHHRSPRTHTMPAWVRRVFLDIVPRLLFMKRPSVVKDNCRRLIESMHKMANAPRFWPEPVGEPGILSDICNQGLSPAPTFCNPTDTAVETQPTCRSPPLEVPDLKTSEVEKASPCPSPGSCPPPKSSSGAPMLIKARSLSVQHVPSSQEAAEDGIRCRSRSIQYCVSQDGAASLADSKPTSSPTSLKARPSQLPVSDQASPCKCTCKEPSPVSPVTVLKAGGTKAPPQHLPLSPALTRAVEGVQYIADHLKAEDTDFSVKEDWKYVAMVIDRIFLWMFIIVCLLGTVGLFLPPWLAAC

Broadly, the pKi is the negative decadic logarithm of the Ki, by convention in mol/L. Low readings indicate a high Ki, high ones a low Ki.

pKi: −log10 of the molar value.

For `C/N=C(\NCc1ccc(Cl)nc1)N[N+](=O)[O-]`, the values for the pKi in test [1], in test [2] and in test [3] were 5.46, 7.92 and 8.00, respectively.
For `C/N=C(\NCc1cnc(Cl)c(N=[N+]=[N-])c1)N[N+](=O)[O-]`, the pKi in test [1] is 7.36; in test [2], 8.35; in test [3] it was 7.89.
On to `[N-]=[N+]=Nc1cc(CN2CCNC2=N[N+](=O)[O-])cnc1Cl` [5-AZIDOIMIDACLOPRID], for which the pKi in test [1] was 7.36; in test [2], 9.00; in test [3], 7.82; in test [4], 8.36.
Turning to `O=[N+]([O-])NC1=NCCN1Cc1ccc(Cl)nc1` [IMIDACLOPRID], the negative-log Ki (pKi) was 6.54 in test [1], 8.72 in test [2], 8.68 in test [3] and 7.30 in test [4].

Source of the values: ChEMBL document CHEMBL1133567, “5-Azidoimidacloprid and an acyclic analogue as candidate photoaffinity probes for mammalian and insect nicotinic acetylcholine receptors” (J Med Chem, 2000).
